Measured values published in ChEMBL document CHEMBL1121388, “Analgesic narcotic antagonists. 2. 8-Alkymorphinan-6-ones” (J Med Chem, 1980).
Activity calls are given as the source filed them. No cut-off for these calls is given here.

Legend:
[1] = system: Mus musculus; assay: The effective dose was measured by using mouse writhing assay after the compound administered subcutaneously.; assay type: functional; conditions: sc
Outline: (§1)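 Analgesia in the mouse writhing test induced by acetic acid, with compound given subcutaneously. Salts were dissolved in distilled H₂O; free bases were dissolved by dropwise 1 N HCl and then diluted.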

[2] = system: Rattus norvegicus; assay: The Effective dose was measured by using rat tail flick assay after the compound administered intraperitoneally at a dose of 25 umol/kg; IA means inactive at the given dose; assay type: functional, organism-based
[3] = system: Rattus norvegicus; assay: Effective dose was measured by using rat tail flick assay after subcutaneous administration; assay type: functional; conditions: sc
Outline: (§2)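 Agonist activity in the rat heat-stimulus tail-flick test. Drug was given subcutaneously and rats were tested 20 min after dosing. Salts were dissolved in distilled H₂O; free bases were dissolved with dropwise 1 N HCl and then diluted. ED₅₀ or inactivity/lethality recorded at the dose indicated.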

[4] = species: Rattus norvegicus; assay: Ratio of agonist to that of antagonist activity; assay type: functional
[5] = system: Rattus norvegicus; assay: The effective dose was measured by using rat tail flick assay after the compound administered intraperitoneally.; assay type: functional; conditions: ip
[6] = system: Mus musculus; assay: The Effective dose was measured by using mouse writhing assay after the compound administered subcutaneously at a dose of 22 umol/kg; IA means inactive at the given dose; assay type: functional, organism-based; outline: as §1
[7] = system: Mus musculus; assay: The Effective dose was measured by using mouse writhing assay after the compound administered subcutaneously at a dose of 25 umol/kg; IA means inactive at the given dose; assay type: functional, organism-based; outline: as §1
[8] = system: Mus musculus; assay: The Effective dose was measured by using mouse writhing assay after the compound administered subcutaneously at a dose of 24 umol/kg; IA means inactive at the given dose; assay type: functional, organism-based; outline: as §1
[9] = system: Rattus norvegicus; assay: The Effective dose was measured by using rat tail flick assay after the compound administered subcutaneously at a dose of 28 umol/kg; IA means inactive at the given dose; assay type: functional, organism-based; outline: as §2
[10] = system: Mus musculus; assay: The Effective dose was measured by using mouse writhing assay after the compound administered subcutaneously at a dose of 75 umol/kg; IA means inactive at the given dose; assay type: functional, organism-based; outline: as §1
[11] = system: Rattus norvegicus; assay: The %change in weight from day 0 to day 4 after administering the compound at dose of 40 (mg/kg)/day in rat; assay type: functional
Outline: (§3)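 Rat physical dependence liability study: drug infused at the stated mg/kg/day for 6 days, with saline-infused controls for 6 days. Body weight was recorded daily and expressed as % change from day 0 on days 1–4. Groups of 4–6 rats; values are means ±.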

[12] = system: Rattus norvegicus; assay: The %change in weight from day 0 to day1 after administering the compound at dose of 40 (mg/kg)/day in rat; assay type: functional; outline: as §3
[13] = system: Rattus norvegicus; assay: The %change in weight from day 0 to day 3 after administering the compound at dose of 40 (mg/kg)/day in rat; assay type: functional; outline: as §3
[14] = system: Rattus norvegicus; assay: The %change in weight from day 0 to day 2 after administering the compound at dose of 40 (mg/kg)/day in rat; assay type: functional; outline: as §3
[15] = system: Mus musculus; assay: The Effective dose was measured by using mouse writhing assay 5 min after the compound administered subcutaneously; assay type: functional; conditions: sc

CCC[C@H]1CC(=O)CC23CCN(CC4CC4)C(Cc4ccc(OC)cc42)[C@H]13 (stereo partly drawn)
ED50 [1]: 12.4 µmol/kg | ED50 [2]: inactive

CC[C@H]1CC(=O)CC23CCN(C)C(Cc4ccc(OC)cc42)[C@H]13 (stereo partly drawn)
ED50 [1]: 3.23 µmol/kg | ED50 [3]: 10.6 µmol/kg

CC(C)=CCN1CC[C@]2(C)c3cc(O)ccc3C[C@H]1[C@H]2C [(+)-PENTAZOCINE]
Ratio [4]: 0.36

COc1ccc2c(c1)[C@]13CCN(CC4CC4)[C@H](C2)[C@@H]1[C@@H](C)CC(=O)C3
ED50 [5]: 4.27 µmol/kg | ED50 [1]: 0.71 µmol/kg | Ratio [4]: 0.17

CN1CCC23CC(=O)CC[C@@H]2C1Cc1ccc(O)cc13 (stereo partly drawn)
ED50 [1]: 0.75 µmol/kg | ED50 [3]: 1.33 µmol/kg

CCC[C@@H]1CC(=O)CC23CCN(CC4CC4)C(Cc4ccc(OC)cc42)[C@@H]13 (stereo partly drawn)
ED50 [5]: 6.4 µmol/kg | ED50 [6]: inactive

O=C1CC[C@@H]2C3Cc4ccc(O)cc4C2(CCN3CC2CCC2)C1 (stereo partly drawn)
ED50 [5]: 13.8 µmol/kg | ED50 [1]: 2.6 µmol/kg

C=CCN1CCC23CC(=O)CC(C)[C@H]2C1Cc1ccc(O)cc13 (stereo partly drawn)
ED50 [5]: 0.65 µmol/kg | ED50 [1]: > 25 µmol/kg

C[C@H]1CC(=O)C[C@]23CCN(CC4CC4)[C@H](Cc4ccc(O)cc42)[C@H]13
ED50 [5]: 1.8 µmol/kg | ED50 [1]: 10.2 µmol/kg | Ratio [4]: 5.7

C=CCN1CC[C@]23c4c5ccc(O)c4O[C@H]2[C@@H](O)C=C[C@H]3[C@H]1C5 [NALORPHINE]
Ratio [4]: 1.42

COc1ccc2c(c1)C13CCN(CC4CCC4)C(C2)[C@@H]1CCC(=O)C3 (stereo partly drawn)
ED50 [1]: 0.58 µmol/kg | ED50 [2]: inactive

COc1ccc2c(c1)C13CCN(CC4CC4)C(C2)[C@H]1CCC(=O)C3 (stereo partly drawn)
ED50 [5]: 3.6 µmol/kg | ED50 [1]: > 25 µmol/kg

COc1ccc2c(c1)C13CCN(C)C(C2)[C@H]1CCC(=O)C3 (stereo partly drawn)
ED50 [1]: 5.54 µmol/kg | ED50 [3]: > 70 µmol/kg

C=CCN1CCC23CC(=O)CC(C)[C@H]2C1Cc1ccc(OC)cc13 (stereo partly drawn)
ED50 [5]: > 24 µmol/kg | ED50 [1]: 3.47 µmol/kg

C[C@H]1CC(=O)CC23CCN(CC4CCC4)C(Cc4ccc(O)cc42)[C@H]13.Cl (stereo partly drawn)
ED50 [5]: 2.79 µmol/kg | ED50 [1]: 0.29 µmol/kg | Ratio [4]: 0.1

C[C@@H]1CC(=O)CC23CCN(CC4CC4)C(Cc4ccc(O)cc42)[C@@H]13 (stereo partly drawn)
ED50 [5]: 0.89 µmol/kg | ED50 [7]: inactive

CCC[C@H]1CC(=O)CC23CCN(CC4CC4)C(Cc4ccc(O)cc42)[C@H]13 (stereo partly drawn)
ED50 [5]: 24.3 µmol/kg | ED50 [7]: inactive

CC[C@@H]1CC(=O)CC23CCN(C)C(Cc4ccc(OC)cc42)[C@@H]13 (stereo partly drawn)
ED50 [1]: 37 µmol/kg | ED50 [3]: > 28 µmol/kg

CC[C@@H]1CC(=O)CC23CCN(CC4CC4)C(Cc4ccc(O)cc42)[C@@H]13 (stereo partly drawn)
ED50 [5]: 0.88 µmol/kg | ED50 [7]: inactive

CCC[C@@H]1CC(=O)CC23CCN(CC4CCC4)C(Cc4ccc(OC)cc42)[C@@H]13 (stereo partly drawn)
ED50 [5]: > 24 µmol/kg | ED50 [8]: inactive

C[C@@H]1CC(=O)CC23CCN(C)C(Cc4ccc(O)cc42)[C@@H]13 (stereo partly drawn)
ED50 [1]: 1.18 µmol/kg | ED50 [3]: 0.93 µmol/kg

CCC[C@H]1CC(=O)CC23CCN(C)C(Cc4ccc(OC)cc42)[C@H]13 (stereo partly drawn)
ED50 [1]: 15.4 µmol/kg | ED50 [3]: > 28 µmol/kg

CC[C@@H]1CC(=O)CC23CCN(CC4CC4)C(Cc4ccc(OC)cc42)[C@@H]13 (stereo partly drawn)
ED50 [5]: 1.64 µmol/kg | ED50 [7]: inactive

CCC[C@@H]1CC(=O)CC23CCN(C)C(Cc4ccc(OC)cc42)[C@@H]13 (stereo partly drawn)
ED50 [9]: inactive | ED50 [1]: 55 µmol/kg

COc1ccc2c(c1)C13CCN(CC4CC4)C(C2)[C@@H]1CCC(=O)C3.Cl (stereo partly drawn)
ED50 [5]: 14.9 µmol/kg | ED50 [1]: 0.66 µmol/kg | Ratio [4]: 0.04

CC[C@@H]1CC(=O)CC23CCN(CC4CCC4)C(Cc4ccc(OC)cc42)[C@@H]13 (stereo partly drawn)
ED50 [10]: inactive | ED50 [5]: > 25 µmol/kg

COc1ccc2c(c1)C13CCN(C)C(C2)[C@@H]1[C@@H](C)CC(=O)C3 (stereo partly drawn)
ED50 [1]: 1.34 µmol/kg | ED50 [3]: 3.57 µmol/kg

O=C(O)C(O)C(O)C(=O)O.Oc1ccc2c(c1)[C@@]13CCCC[C@@]1(O)[C@@H](C2)N(CC1CCC1)CC3 [BUTORPHANOL TARTRATE]
Change [11]: 2.2% | Change [12]: -6.6% | Change [13]: 0.9% | Change [14]: -3.1%

CC[C@H]1CC(=O)CC23CCN(CC4CCC4)C(Cc4ccc(O)cc42)[C@H]13.Cl (stereo partly drawn)
ED50 [5]: 0.82 µmol/kg | ED50 [15]: 0.54 µmol/kg | Ratio [4]: 0.65
